Assay [1] has as its system T98. In words: Antiproliferative activity against human T98 cells assessed as reduction in cell viability incubated for 5 days by PrestoBlue reagent based fluorescence assay. Conditions: T98, 120 h. It counts as functional. In short, it runs like this: (§1)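 Cells seeded in DMEM/10% FBS/2 mM L-glutamine (U87 1×10^3, T98 5×10^2 per well), allowed 48 h at 37 °C, then given fresh medium plus compound from 20× intermediate stocks; untreated wells had 0.1% v/v DMSO. After 5 d, PrestoBlue reading (ex 540, em 590 nm, 60–90 min). EC50 from 4-parameter logistic fit of values normalised to untreated cells, bottom fixed at zero.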

The test system of assay [2] is T98. Briefly: Antiproliferative activity against human T98 cells assessed as reduction in cell viability at 3 to 30 uM incubated for 5 days by PrestoBlue reagent based fluorescence assay. It counts as functional. Particulars: dose 3-30 µM, time 5.0 day. The essentials:
(§2)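 U87 (1×10^3/well) and T98 (5×10^2/well) cells in DMEM with 10% FBS and 2 mM L-glutamine, grown 48 h at 37 °C, 5% CO2, then medium replaced. Compounds added from 20× intermediate dilutions at 3, 10 and 30 μM for 5 d, in triplicate; DMSO 0.1% v/v control. PrestoBlue 60–90 min, fluorescence ex 540/em 590 nm. Normalised to untreated cells; 4-parameter logistic fit, minimum constrained to zero.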

In assay [3] the test system is U-87 MG. In words: Antiproliferative activity against human U87 cells assessed as reduction in cell viability incubated at 3 to 30 uM for 5 days by PrestoBlue reagent based fluorescence assay. The format is functional. Conditions: U-87MG ATCC, dose 3-30 µM, time 5.0 day. In short, it runs like this:
as §2

Assay [4] has as its system E21. Briefly: Antiproliferative activity against human E21 cells assessed as reduction in cell survival incubated for 72 hrs by Hoechst staining based nuclei count assay.
Assay [5] deals with U-87 MG. Briefly: Antiproliferative activity against human U87 cells assessed as reduction in cell viability incubated for 5 days by PrestoBlue reagent based fluorescence assay. Particulars: 120 h. It counts as functional, U-87MG ATCC. The essentials: as §1
The subject of assay [6] is E57. In words: Antiproliferative activity against human E57 cells assessed as reduction in cell viability at 0.01 to 10 uM incubated for 72 hrs by Hoechst staining based nuclei count assay. Particulars: dose 0.01-10 µM.
The subject of assay [7] is E57. Briefly: Antiproliferative activity against human E57 cells assessed as phenotypic change at 1 to 2.5 uM incubated for 72 hrs in presence of INK128 by Hoechst 33342/ Alexa Fluor 488 staining based PCA analysis. Conditions: dose 1-2.5 µM.
Assay [8] relates to E21. Briefly: Antiproliferative activity against human E21 cells assessed as phenotypic change at 1 to 5 uM incubated for 72 hrs in presence of INK128 by Hoechst 33342/ Alexa Fluor 488 staining based PCA analysis. The format is functional, cell-based. Conditions: dose 1-5 µM. The essentials:
(§3)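 Patient-derived glioma stem cells kept in laminin-coated DMEM/F12 with FGF, EGF, B27 and N2, plated at 500–1500 cells/well on laminin (10 μg mL−1). After overnight attachment, dosed in triplicate with 0.1% DMSO final, 72 h at 37 °C. Live MitoTracker DeepRed (final 300 nM, 30 min), formaldehyde fixation (final 4%), Cell Painting staining and imaging, CellProfiler features, PCA of phenotypic profiles.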

Assay [9] deals with E31. Briefly: Antiproliferative activity against human E31 cells assessed as phenotypic change at 1 to 5 uM incubated for 72 hrs in presence of INK128 by Hoechst 33342/ Alexa Fluor 488 staining based PCA analysis. Conditions: dose 1-5 µM. It counts as functional, cell-based. In short, it runs like this: as §3
Assay [10] concerns E21. Briefly: Antiproliferative activity against human E21 cells assessed as reduction in cell viability at 0.01 to 10 uM incubated for 72 hrs by Hoechst staining based nuclei count assay. Particulars: dose 0.01-10 µM.

The text below walks through data of ChEMBL document CHEMBL5329220, “Discovery of pyrazolopyrimidines that selectively inhibit CSF-1R kinase by iterative design, synthesis and screening against glioblastoma cells” (RSC Med Chem, 2023).

The EC50 is the midpoint of the concentration-response curve.

Each structure is given as a SMILES string. Calls of active or inactive are those of the source. The rule behind the calls is not given here. A value given as a limit tells only on which side of the number the result lay.

In the case of `CN(C)C1CCCN(CC#Cc2nn(CC3CCCC3)c3nc(NCc4ccccc4)ncc23)C1` (stereo not given), the EC50 in [1] is less than 4 µM.
For `CNc1ncc2c(C#CCN3CCCC(N(C)C)C3)nn(C3CCCCC3)c2n1` (stereo not given), the result in assay [2] was Active.
On to `CN(C)C1CCCN(CC#Cc2nn(CC3CCCC3)c3nc(NC(C)(C)C)ncc23)C1` (stereo not given), for which the EC50 in [1] is less than 4 µM.
With `CN(C)C1CCCN(CC#Cc2nn(C3CCCC3)c3nc(NC(C)(C)C)ncc23)C1` (stereo not given), the result in assay [3] and in [2] was Active. Also, in assay [4], the Activity entry is “Dose-Dependent Effect”.
With `CC1CCN(CC#Cc2nn(CC3CCCC3)c3ncnc(N)c23)CC1`, the EC50 in assay [5] and in assay [1] was less than 30 µM throughout.
As to `Cn1nnc2c(C(N)=O)ncn2c1=O`, the outcome in assay [3] was Active.
With `CCCNc1ncc2c(C#CCN3CCCC(N(C)C)C3)nn(CC3CCCC3)c2n1` (stereo not given), the EC50 in assay [1] was less than 4 µM.
For the molecule `CN(C)C1CCN(CC#Cc2nn(C3CCCCC3)c3nc(NC(C)(C)C)ncc23)C1` (stereo not given), the results for the EC50 in assay [5] and in assay [1] were 2.71 µM and 2.54 µM, respectively. The Activity result in assay [4] was “Dose-Dependent Effect”.
As to `CNc1ncc2c(C#CCN3CCC(NC(C)=O)CC3)nn(CC3CCCC3)c2n1`, in assay [2], the outcome was Active.
As to `CNc1ncc2c(C#CCN3CCCCCC3)nn(CC3CCCC3)c2n1`, the EC50 in assay [1] worked out at 4.6 µM.
As to `CN(C)C1CCCN(CC#Cc2nn(C3CCCCC3)c3nc(NC(C)(C)C)ncc23)C1` (stereo not given), the outcome in assay [3] and in [2] was Active.
`CCOC(=O)C1CCN(CC#Cc2nn(CC3CCCC3)c3nc(NC)ncc23)CC1`: the outcome in assay [2] was Active.
Same read-out and setting: under `CNc1ncc2c(C#CCN3CCCC(N(C)C)C3)nn(CC3CCCCC3)c2n1` (stereo not given) stands “Active”.
On to `CNc1ncc2c(C#CCN3CCCC(N(C)C)C3)nn(CC3CCCC3)c2n1` (racemic), for which the figures for the EC50 in assay [5] and in assay [1] were 5 µM and 10.8 µM, respectively.
Take `CN(C)C1CCN(CC#Cc2nn(C3CCCC3)c3nc(NCc4ccccc4)ncc23)C1` (stereo not given): the outcome in assay [6], in [7], in assay [8], in assay [9] and in [10] was Active. Also, the EC50 in assay [1] worked out at 2 µM.
As for `CNc1ncc2c(C#CCN3CCC(N(C)C)CC3)nn(CC3CCCC3)c2n1`, the 50% effective concentration (EC50) worked out at 15.9 µM in assay [5] and 14.8 µM in [1].
Consider `CNc1ncc2c(C#CCN3CCCC(N(C)C)C3)nn(C3CCCC3)c2n1` (stereo not given), for which the outcome in assay [2] was Active.
Take `CN(C)C1CCCN(CC#Cc2nn(CC3CCCCC3)c3nc(NC(C)(C)C)ncc23)C1` (stereo not given): the result in assay [3] and in assay [2] was Active.
Turning to `CCC(CC)Nc1ncc2c(C#CCN3CCCC(N(C)C)C3)nn(CC3CCCC3)c2n1` (stereo not given), the EC50 in assay [1] was less than 4 µM. Moreover, the Activity result in [4] is “Dose-Dependent Effect”.
With `CCOC(=O)N1CCN(CC#Cc2nn(CC3CCCC3)c3nc(NC)ncc23)CC1`, the result in assay [2] was Active.
